From the array DNA melting data of Ke et al. (doi:10.1101/2024.01.08.574731)

How the values were obtained:
[1] = folding enthalpy; higher = less favourable; fluorescence melt of hairpins on a sequencing array, two-state fit; conditions: sodium 0.088 M
How it was run: (§1)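 In 50 mM Na-HEPES pH 8.0 containing 25 mM NaCl, hairpins from the library on a sequenced MiSeq flow cell were imaged for Cy3 fluorescence at 2.5 °C steps up to 60 °C, with Cy3 and quencher oligos annealed. After normalisation to pre-quench Cy3 and to control constructs, two-state fits with bootstrapping gave melting temperature and folding enthalpy. Four replicates were combined by inverse-variance weighting, and fitted temperatures were shifted up by 9.35 °C to match UV melts.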

[2] = melting temperature; fluorescence melt of hairpins on a sequencing array, two-state fit, raised by 9.35 °C to match UV melts; conditions: sodium 0.088 M
How it was run: as §1

| Sequence | folding enthalpy [1] [kcal/mol] | Tm [2] [°C] |
| --- | --- | --- |
| GACAGCGGAAACGTTGTC ((((.((....)).)))) | -37.2 | 51.9 |
| GTAAGTCGAAAGACCTAC (((.(((....))).))) | -17 | 35.7 |
| GATACTGGAAACGGTATC (((((.(....).))))) | -30.4 | 42.7 |
| GATTCTGGAAACGGAATC (((((.(....).))))) | -37.2 | 44.4 |
| GCAGTGCGAAAGCTATGC (((..((....))..))) | -17.1 | 55.1 |
| GGGTGCGGAAACGCGTCC ((..(((....)))..)) | -19.7 | 50.9 |
| GCGCAGCGAAAGCGGGGC ((.(.((....)).).)) | -14.3 | 57.6 |
| GTCATTGGAAACAGTGAC ((((.((....)).)))) | -33.7 | 43.9 |
| GTTCCCGAAAGGGATAAC ((((((....)))..))) | -10.2 | 36.5 |
| GAGAGCCGAAAGGCCCTC (((.(((....))).))) | -18.3 | 51.3 |
| GATCCCTGCTGGGATC ((((((....)))))) | -39.5 | 60.2 |
| GGCTAAGGAAACTTAGTC (.(((((....))))).) | -36.7 | 42.4 |
| GCCCGCCGAAAGGCGGC (((.(((....)))))) | -7.03 | 66.6 |
| GTGGCCGCGAAAGCGCAC (((..(((....)))))) | -9.11 | 48.4 |
| GTAGTCGAAAGACTGTAC ((((((....)))..))) | -13.8 | 32.1 |
| GTCTCCGCGAAAGCGGAC (((..(((....)))))) | -6.7 | 34.2 |
| GCCCTCGAAAGAGCTGGC ((((((....)))..))) | -24.7 | 42.3 |
| GGCCCACGAAAGTGCGCC (((.(((....))).))) | -42.5 | 55.8 |
| GAGTTTGGAAACAGACTC ((((.((....)).)))) | -28.3 | 41.1 |
| GCACCTGGAAACAGACGC ((..(((....)))..)) | -15.3 | 29.2 |
| GTGAACGAAAGTTCACAC ((((((....)))..))) | -10.8 | 66.6 |
| GTCATCCGAAAGGAGAC (((.(((....)))))) | -20.1 | 45.2 |
| GTTCCAGAAATGGAAC ((((((....)))))) | -32.2 | 53.4 |

| Sequence | folding enthalpy [1] [kcal/mol] | Tm [2] [°C] |
| --- | --- | --- |
| GCGGTAACGAAAGTTCGC (((..(((....)))))) | -26.7 | 47.4 |
| GCCCAGCGAAAGCTCTGC ((..(((....)))..)) | -6.7 | 26.9 |
| GACAACGAAAGTTTCGTC ((((((....)))..))) | -14.1 | 32.8 |
| GAATGCACGAAAGTGTTC (((..(((....)))))) | -8.75 | 23.1 |
| GGCAGGCCGAAAGGCGCC (((..(((....)))))) | -21.3 | 59.6 |
| GTAGGTGGAAACACCTAC (((((((....))))))) | -36.7 | 60.5 |
| GCGAGCGAAAGCTTCCGC ((((((....)))..))) | -16.6 | 44.2 |
| GGGTCAGCGAAAGCTCCC (((..(((....)))))) | -17.7 | 42.7 |
| GCTAACCGAAAGGTCAGC (((.(((....))).))) | -29.7 | 49.7 |
| GGGAACGAAAGTTCTCCC ((((((....)))..))) | -14.7 | 45 |
| GGACATACGAAAGTATCC (((..(((....)))))) | -10.9 | 26.8 |
| GATCGACCGTCGATC ((((((...)))))) | -36 | 49 |
| GCGAACGGAAACGCTCAC (.((.((....)).)).) | -14.3 | 34 |
| GATCAAGAACTTGATC ((((((....)))))) | -38.4 | 49.2 |
| GGTAAAGAAATTTACC ((((((....)))))) | -26 | 40.1 |
| GTTTTAGGAAACTAAGAC ((.((((....)))).)) | -15.7 | 29 |
| GCTTCACCGAAAGGTAGC (((..(((....)))))) | -16.8 | 35.3 |
| GTATATGAAAATATAC ((((((....)))))) | -23.7 | 39.1 |
| GATCATTCAATGATC ((((((...)))))) | -30.6 | 47.1 |
| GATATTGGAAACGATATC (((((.(....).))))) | -33 | 36.2 |
| CGACAACGGAAACGTTCG (((..(((....)))))) | -14.3 | 35.9 |
| TGTGAGAAATCACA (((((....))))) | -18.3 | 38.9 |
| GCAACAGGAAACTGTTGC (((((((....))))))) | -40.3 | 68.5 |

| Sequence | folding enthalpy [1] [kcal/mol] | Tm [2] [°C] |
| --- | --- | --- |
| GATCTCCCCCGAGATC ((((((....)))))) | -36 | 51.5 |
| GTAAGGGGAAACCCTTGC (.(((((....))))).) | -23.3 | 46.2 |
| AGAGTGAAAACTCT (((((....))))) | -16.6 | 40.8 |
| GTGGCGGGAAACTGCCGC (.(((.(....).))).) | -22.2 | 53.5 |
| GGGGCAGGAAACTGTCCC (((.(((....))).))) | -39.4 | 61.3 |
| GAGCACGAAAGTGGACTC ((((((....)))..))) | -14.2 | 48.7 |
| GTGTTTCGAAAGAACCAC (((.(((....))).))) | -30.7 | 43 |
| GGTAGCCGAAAGGCGACC (((.(((....))).))) | -24.5 | 66.9 |
| GTTTTGCGAAAGCAGAAC (((.(((....))).))) | -29.9 | 51.4 |
| GCGCGGGGAAACCCACGC (((.(((....))).))) | -35 | 61.6 |
| GATCATAGCGATGATC ((((((....)))))) | -44.1 | 46.9 |
| GCGCTCCCGAAAGGGCGC (((..(((....)))))) | -35 | 62.2 |
| GCCTGCGCGAAAGCGGGC (((..(((....)))))) | -15.4 | 55.5 |
| GTATGCGAAAGCACATAC ((((((....)))..))) | -11.2 | 31.8 |
| GCTAGTGGAAACATTAGC ((((.((....)).)))) | -28.3 | 42.7 |
| GTGCAGGCGAAAGCCCAC (((..(((....)))))) | -10.8 | 48.9 |
| GATCAGGATGCTGATC ((((((....)))))) | -43.3 | 50.3 |
| GGACTCCGAAAGGACTCC (((.(((....))).))) | -21.1 | 39.2 |
| GATCTCTCGTGAGATC ((((((....)))))) | -40 | 52.5 |
| GCGTCCCTACGC ((((....)))) | -23.2 | 53.7 |
| GATCGCCGTCGCGATC ((((((....)))))) | -36.5 | 66.6 |
| GTTTCACGAAAGTGAAC (((.(((....)))))) | -14.4 | 49.4 |
| GATCACATTCGTGATC ((((((....)))))) | -39.2 | 59.4 |

| Sequence | folding enthalpy [1] [kcal/mol] | Tm [2] [°C] |
| --- | --- | --- |
| GGATGAGGAAACTCGTCC (((.(((....))).))) | -38.4 | 50.8 |
| GGCTCACGAAAGTGGCC (((.(((....)))))) | -26.3 | 56.6 |
| GCGGGTAGCCGC ((((....)))) | -24.2 | 64 |
| GATCGTGGAAACATGATC ((((.((....)).)))) | -43.8 | 47.5 |
| GTATGCGAAAGCACGTAC ((((((....)))..))) | -8.02 | 34.1 |
| GATCGATGCATCGATC ((((((....)))))) | -46.9 | 59.7 |
| GCATATCGAAAGATCTGC (((.(((....))).))) | -31.2 | 43.9 |
| GGAGACGAAAGTCCTCC ((((((....))).))) | -25 | 48.7 |
| GTTAGGGAAACCTAAC ((((((....)))))) | -30.8 | 48.4 |
| GAGGGCGAAAGCCGCCTC ((((((....)))..))) | -9.67 | 36.3 |
| GGTACCGAAAGGTCAACC ((((((....)))..))) | -15.3 | 34.5 |
| GGTCTATCGAAAGATACC (((..(((....)))))) | -10.3 | 25.8 |
| GCGGTCTTCCGC ((((....)))) | -23.6 | 59.1 |
| GAGATCGAAAGATCTC ((((((....)))))) | -38.2 | 63.2 |
| GGTCCGTCGAAAGACACC (((..(((....)))))) | -14.1 | 27.5 |
| GCCACTGGAAACAGCGAC (.(.(((....))).).) | -13.9 | 26 |
| GCCCGTGGAAACATGGGC ((((.((....)).)))) | -46 | 61.2 |
| GTGGGTCGAAAGACCAC (((.(((....)))))) | -14.3 | 57 |
| GGTCACCGAAAGGTAACC (((.(((....))).))) | -27.5 | 48.4 |
| GGTCACGAAAGTGAGACC ((((((....)))..))) | -15.7 | 45.8 |
| GGCCCACGAAAGTGAGCC (((.(((....))).))) | -40.6 | 60.8 |
| GGGACGACGAAAGTCCCC (((..(((....)))))) | -15.2 | 49.2 |
| GCCGTAGAAATACGGC ((((((....)))))) | -42.4 | 64 |
